Data set [1] relates to Hepatitis B virus. The data set can be described thus: Antiviral activity against HBV infected in human HepG2(2.2.15) cells. In kind it is functional. Particulars: read-out: ED50 (the source's name).
In data set [2] the test system is HepG2. The data set can be described thus: Drug metabolism in human HepG2 cells assessed as compound monophosphate level per 10^6 cells at 2 uM after 12 hrs by reversed-phase HPLC analysis. In kind it is ADME, cell-based. As to conditions: hepg2, 12 h. An outline of the steps:
(§1)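 HepG2 cells were grown in DMEM with 10% FBS and 1 mM pyruvate at 37°C, 5% CO2. They were seeded at 2.5 × 10^6/well and exposed after adherence to 2 or 10 μM [3H]-labelled nucleoside (440 or 1,000 dpm/pmol) for 6–24 h. Cells were washed in ice-cold PBS, trypsinized and counted (viability >95%). Metabolites were extracted twice in 60% methanol at −20°C for 16 h. Extracts were separated by ion-pair reverse-phase C18 HPLC and counted by fraction scintillation. Phosphates were identified by UV spectra, a triphosphate standard and alkaline phosphatase digestion.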

The subject of data set [3] is HepG2. As to the kind of experiment: Drug metabolism in human HepG2 cells assessed as compound monophosphate level per 10^6 cells at 10 uM after 12 hrs by reversed-phase HPLC analysis. In kind it is ADME, cell-based. As to conditions: hepg2, 12 h. The method, boiled down: as §1
For data set [4], the system named is HepG2. The data set can be described thus: Drug metabolism in human HepG2 cells assessed as compound monophosphate level per 10^6 cells at 2 uM after 18 hrs by reversed-phase HPLC analysis. In kind it is ADME, cell-based. As to conditions: hepg2, 18 h. The method, boiled down:
as §1

The subject of data set [5] is HepG2. The data set can be described thus: Drug metabolism in human HepG2 cells assessed as compound monophosphate level per 10^6 cells at 10 uM after 18 hrs by reversed-phase HPLC analysis. It is filed as ADME, cell-based. As to conditions: hepg2, 18 h. The method, boiled down:
as §1

In data set [6] the test system is HepG2. As to the kind of experiment: Drug metabolism in human HepG2 cells assessed as compound monophosphate level per 10^6 cells at 2 uM after 24 hrs by reversed-phase HPLC analysis. As to conditions: hepg2, 24 h. In kind it is ADME, cell-based. An outline of the steps: as §1
Data set [7] relates to HepG2. The data set can be described thus: Drug metabolism in human HepG2 cells assessed as compound monophosphate level per 10^6 cells at 10 uM after 24 hrs by reversed-phase HPLC analysis. It is filed as ADME, cell-based. Particulars: hepg2, 24 h. An outline of the steps:
as §1

Data set [8] deals with HepG2. As to the kind of experiment: Drug metabolism in human HepG2 cells assessed as compound monophosphate level per 10^6 cells at 2 uM after 6 hrs by reversed-phase HPLC analysis. It is filed as ADME, cell-based. As to conditions: hepg2, 6 h. An outline of the steps:
as §1

The subject of data set [9] is HepG2. The data set can be described thus: Drug metabolism in human HepG2 cells assessed as compound monophosphate level per 10^6 cells at 10 uM after 6 hrs by reversed-phase HPLC analysis. In kind it is ADME, cell-based. Particulars: hepg2, 6 h. An outline of the steps:
as §1

In data set [10] the test system is HepG2. The data set can be described thus: Drug metabolism in human HepG2 cells assessed as compound diphosphate level per 10^6 cells at 2 uM after 6 hrs by reversed-phase HPLC analysis. In kind it is ADME, cell-based. Particulars: hepg2, 6 h. The method, boiled down: as §1
The test system of data set [11] is HepG2. As to the kind of experiment: Drug metabolism in human HepG2 cells assessed as compound diphosphate level per 10^6 cells at 10 uM after 6 hrs by reversed-phase HPLC analysis. As to conditions: hepg2, 6 h. In kind it is ADME, cell-based. An outline of the steps: as §1
The subject of data set [12] is HepG2. The data set can be described thus: Drug metabolism in human HepG2 cells assessed as compound diphosphate level per 10^6 cells at 2 uM after 12 hrs by reversed-phase HPLC analysis. In kind it is ADME, cell-based. Particulars: hepg2, 12 h. The method, boiled down: as §1
For data set [13], the system named is HepG2. As to the kind of experiment: Drug metabolism in human HepG2 cells assessed as compound diphosphate level per 10^6 cells at 10 uM after 12 hrs by reversed-phase HPLC analysis. As to conditions: hepg2, 12 h. In kind it is ADME, cell-based. The method, boiled down: as §1
Data set [14] relates to HepG2. As to the kind of experiment: Drug metabolism in human HepG2 cells assessed as compound diphosphate level per 10^6 cells at 2 uM after 18 hrs by reversed-phase HPLC analysis. In kind it is ADME, cell-based. Particulars: hepg2, 18 h. The method, boiled down: as §1
The test system of data set [15] is HepG2. The data set can be described thus: Drug metabolism in human HepG2 cells assessed as compound diphosphate level per 10^6 cells at 2 uM after 24 hrs by reversed-phase HPLC analysis. In kind it is ADME, cell-based. Particulars: hepg2, 24 h. An outline of the steps: as §1
For data set [16], the system named is HepG2. The data set can be described thus: Drug metabolism in human HepG2 cells assessed as compound diphosphate level per 10^6 cells at 10 uM after 24 hrs by reversed-phase HPLC analysis. In kind it is ADME, cell-based. Particulars: hepg2, 24 h. The method, boiled down:
as §1

For data set [17], the system named is HepG2. The data set can be described thus: Drug metabolism in human HepG2 cells assessed as compound triphosphate level per 10^6 cells at 2 uM after 6 hrs by reversed-phase HPLC analysis. In kind it is ADME, cell-based. Particulars: hepg2, 6 h. An outline of the steps: as §1
Data set [18] relates to HepG2. The data set can be described thus: Drug metabolism in human HepG2 cells assessed as compound triphosphate level per 10^6 cells at 10 uM after 6 hrs by reversed-phase HPLC analysis. Particulars: hepg2, 6 h. In kind it is ADME, cell-based. An outline of the steps: as §1
Data set [19] concerns HepG2. The data set can be described thus: Drug metabolism in human HepG2 cells assessed as compound triphosphate level per 10^6 cells at 2 uM after 12 hrs by reversed-phase HPLC analysis. It is filed as ADME, cell-based. As to conditions: hepg2, 12 h. The method, boiled down:
as §1

Data set [20] relates to HepG2. As to the kind of experiment: Drug metabolism in human HepG2 cells assessed as compound triphosphate level per 10^6 cells at 10 uM after 12 hrs by reversed-phase HPLC analysis. It is filed as ADME, cell-based. Particulars: hepg2, 12 h. The method, boiled down: as §1
Data set [21] deals with HepG2. As to the kind of experiment: Drug metabolism in human HepG2 cells assessed as compound triphosphate level per 10^6 cells at 2 uM after 18 hrs by reversed-phase HPLC analysis. Particulars: hepg2, 18 h. It is filed as ADME, cell-based. The method, boiled down: as §1
The test system of data set [22] is HepG2. As to the kind of experiment: Drug metabolism in human HepG2 cells assessed as compound triphosphate level per 10^6 cells at 10 uM after 18 hrs by reversed-phase HPLC analysis. In kind it is ADME, cell-based. Particulars: hepg2, 18 h. The method, boiled down:
as §1

Data set [23] concerns HepG2. The data set can be described thus: Drug metabolism in human HepG2 cells assessed as compound triphosphate level per 10^6 cells at 2 uM after 24 hrs by reversed-phase HPLC analysis. As to conditions: hepg2, 24 h. It is filed as ADME, cell-based. An outline of the steps: as §1
Data set [24] relates to HepG2. As to the kind of experiment: Drug metabolism in human HepG2 cells assessed as compound triphosphate level per 10^6 cells at 10 uM after 24 hrs by reversed-phase HPLC analysis. It is filed as ADME, cell-based. As to conditions: hepg2, 24 h. The method, boiled down: as §1
Data set [25] is described as follows: Cytotoxicity against human HepG2 cells at 2 uM after 48 hrs. Particulars: read-out: INH. In kind it is cell-based. The method, boiled down: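 HepG2 cells were preincubated 24 h with 3 μM 3-deazauridine, then exposed for a second 24 h to 3 μM deazauridine plus 2 μM tritiated test nucleoside. Read-out was inhibition of HepG2 cell growth over the 48 h.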
Data set [26] relates to HepG2. As to the kind of experiment: Drug metabolism in human HepG2 cells assessed as compound diphosphate level per 10^6 cells at 10 uM after 18 hrs by reversed-phase HPLC analysis. It is filed as ADME, cell-based. As to conditions: hepg2, 18 h. An outline of the steps:
as §1

Data set [27] in a line: Half life in human HepG2 cells by HPLC analysis. In kind it is ADME, cell-based. An outline of the steps: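 HepG2 cells (1.5 × 10^6/well) were loaded 24 h with 10 μM [3H]-labelled nucleoside, washed three times and chased in drug-free medium. Cells were harvested at intervals, then counted and methanol-extracted. Mono-, di- and triphosphates were quantified by radio-HPLC. t1/2 was calculated as 0.693/κ, where κ is the terminal slope of a semilog plot of intracellular phosphate level versus time.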

Data set [28] in a line: Cytotoxicity against human HepG2 cells. Particulars: read-out: CD50 (the source's name). In kind it is cell-based.
The subject of data set [29] is Hepatitis B virus. The data set can be described thus: Inhibition of HBV DNA polymerase at 1 uM.

Experimental findings from ChEMBL document CHEMBL1212783, “Cellular pharmacology of the anti-hepatitis B virus agent beta-L-2',3'-didehydro-2',3'-dideoxy-N4-hydroxycytidine: relevance for activation in HepG2 cells” (Antimicrob Agents Chemother, 2010) are described below.

Regarding `O=c1nc(NO)ccn1[C@@H]1C=C[C@H](CO)O1`, the EC50 in the data set on Hepatitis B virus [1] stood at 0.03 µM. Moreover, the Stability was found to be 1.3 pmol in the data set on HepG2 [2]; 5.6 pmol in the data set with HepG2 [3]; 2.3 pmol in the data set with HepG2 [4]; 7.3 pmol in the data set with HepG2 [5]; 4 pmol with HepG2 [6]; 11.5 pmol in the data set with HepG2 [7]. The Stability in the data set with HepG2 [8] is listed as 0.5 pmol; in the data set with HepG2 [9] it was 4.4 pmol; in the data set on HepG2 [10], 1.3 pmol; in the data set with HepG2 [11] it was 11.5 pmol; in the data set on HepG2 [12], 4.5 pmol; with HepG2 [13], 22.6 pmol. In addition, the Stability with HepG2 [14] is recorded as 6.6 pmol; in the data set with HepG2 [15] it was 9.8 pmol; with HepG2 [16], 43.5 pmol; in the data set on HepG2 [17], 1.1 pmol; with HepG2 [18], 5.3 pmol; in the data set with HepG2 [19] it was 3.1 pmol. Moreover, the Stability is on record as 10.4 pmol in the data set on HepG2 [20]; 3.8 pmol in the data set with HepG2 [21]; 15.2 pmol in the data set on HepG2 [22]; 5.3 pmol in the data set with HepG2 [23]; 19.4 pmol with HepG2 [24]; 30.3 pmol with HepG2 [26]. Further, the cytotoxicity at 48 h, 2 µM in [25] was 11%.

As for `O=c1nc(NO)ccn1[C@@H]1C=C[C@H](COP(=O)(O)OP(=O)(O)O)O1`, the half-life (as a rule, the time needed for the level to fall by half in the phase considered) in data set [27] was 18.6 h.

Take `Nc1ccn([C@@H]2C=C[C@H](CO)O2)c(=O)n1`: the CC50 in data set [28] is 20 µM.

In the case of `O=c1nc(NO)ccn1[C@@H]1C=C[C@H](COP(=O)(O)OP(=O)(O)OP(=O)(O)O)O1`, the inhibition (as a rule, how much of the control response was suppressed) with Hepatitis B virus [29] was determined as 90%. The compound also had a half-life in data set [27] of 29.7 h.
